For test [1], the target named is P2Y purinoceptor 12 (Homo sapiens) (UniProt Q9H244). Put plainly: Antagonist activity at P2Y12 receptor assessed as inhibition of ADP-induced human platelet aggregation by washed platelet assay at 100 uM. Type of test: functional. Put shortly: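 Blood from healthy volunteers was anticoagulated with ACD and spun at 180g for 15 min to give PRP. Platelets were washed three times in HEPES-buffered saline, pH 7.4, with 0.2% BSA and 5 µM PGI2, then resuspended with 0.25 U/mL apyrase. The suspension held 1 mg/mL fibrinogen at 37 °C, stirred at 1000 rpm. Compound (usually 1 nM–100 µM) was added for 2 min, then ADP at EC90 (usually 1–10 µM). Optical aggregation was recorded for 8 min. IC50 came from a four-parameter logistic fit.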
Chain of P2Y purinoceptor 12 (Homo sapiens) (Q9H244 whole entry): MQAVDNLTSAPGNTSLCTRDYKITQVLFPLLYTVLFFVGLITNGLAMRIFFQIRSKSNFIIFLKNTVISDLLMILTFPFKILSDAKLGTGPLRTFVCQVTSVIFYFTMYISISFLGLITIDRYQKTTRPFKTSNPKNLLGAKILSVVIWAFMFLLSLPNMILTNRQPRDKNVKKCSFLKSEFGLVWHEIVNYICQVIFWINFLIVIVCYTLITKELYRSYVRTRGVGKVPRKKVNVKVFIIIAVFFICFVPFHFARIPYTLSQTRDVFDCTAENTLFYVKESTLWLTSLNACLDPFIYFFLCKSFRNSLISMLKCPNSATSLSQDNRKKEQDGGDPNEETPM

Test [2] deals with T1, P2Y purinoceptor 6 (Homo sapiens, UniProt Q15077). Put plainly: Agonist activity at P2Y6 receptor expressed in human 1321 cells at 100 uM by calcium mobilization assay. Type of test: functional, cell-based. Put shortly: (§1)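 1321N1 human astrocytoma cells expressing the recombinant receptor were loaded with Fluo-3 AM (2.5 µM final) for 60 min at 25 °C. Assay buffer: KCl 10, NaCl 118, CaCl2 2.5, MgCl2 1, HEPES 20, glucose 10 mM, pH 7.4. Cells were washed and then stimulated with compound. Intracellular calcium was read as the change in fluorescence (FLIPR). Values are EC50 in µM. SR means 5–20% of maximal response at the top concentration, usually 100 µM. NR means no response.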
T1 sequence (Q15077 whole entry): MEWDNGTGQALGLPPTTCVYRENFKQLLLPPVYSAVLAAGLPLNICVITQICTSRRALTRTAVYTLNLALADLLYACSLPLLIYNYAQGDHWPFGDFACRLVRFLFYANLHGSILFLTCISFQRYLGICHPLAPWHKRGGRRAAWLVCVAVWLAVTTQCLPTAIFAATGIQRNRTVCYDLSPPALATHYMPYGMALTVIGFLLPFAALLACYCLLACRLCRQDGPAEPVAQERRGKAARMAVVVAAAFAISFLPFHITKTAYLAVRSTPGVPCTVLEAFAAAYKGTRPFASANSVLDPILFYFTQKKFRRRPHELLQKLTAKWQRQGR
In general terms: Calcium flux is commonly read through the fluorescence of an indicator in the cells.

For test [3], the target named is T2, P2Y purinoceptor 2 (Homo sapiens, UniProt P41231). Put plainly: Agonist activity at P2Y2 receptor expressed in human 1321 cells at 100 uM by calcium mobilization assay. Type of test: functional, cell-based. Summed up: as §1
T2 sequence (P41231 whole entry): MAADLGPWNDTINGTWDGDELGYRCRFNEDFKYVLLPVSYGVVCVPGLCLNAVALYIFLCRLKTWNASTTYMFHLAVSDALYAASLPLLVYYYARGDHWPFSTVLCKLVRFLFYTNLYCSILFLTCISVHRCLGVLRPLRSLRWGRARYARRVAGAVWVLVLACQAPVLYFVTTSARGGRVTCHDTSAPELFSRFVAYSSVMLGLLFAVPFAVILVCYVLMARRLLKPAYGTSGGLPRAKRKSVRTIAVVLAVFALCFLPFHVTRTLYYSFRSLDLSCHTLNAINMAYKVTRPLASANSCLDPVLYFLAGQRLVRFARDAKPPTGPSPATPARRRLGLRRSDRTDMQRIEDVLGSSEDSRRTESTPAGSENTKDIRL
For test [4], the target named is T3, P2Y purinoceptor 1 (Homo sapiens, UniProt P47900). Put plainly: Agonist activity at human recombinant P2Y1 receptor expressed in human 1321 cells at 100 uM by calcium mobilization assay. Type of test: functional, cell-based. Put shortly:
as §1

In test [5] the target is P2Y purinoceptor 4 (Homo sapiens) (UniProt P51582). Put plainly: Agonist activity at P2Y4 receptor expressed in human 1321 cells at 100 uM by calcium mobilization assay. The format is functional, cell-based.
Chain of P2Y purinoceptor 4 (Homo sapiens) (P51582 whole entry): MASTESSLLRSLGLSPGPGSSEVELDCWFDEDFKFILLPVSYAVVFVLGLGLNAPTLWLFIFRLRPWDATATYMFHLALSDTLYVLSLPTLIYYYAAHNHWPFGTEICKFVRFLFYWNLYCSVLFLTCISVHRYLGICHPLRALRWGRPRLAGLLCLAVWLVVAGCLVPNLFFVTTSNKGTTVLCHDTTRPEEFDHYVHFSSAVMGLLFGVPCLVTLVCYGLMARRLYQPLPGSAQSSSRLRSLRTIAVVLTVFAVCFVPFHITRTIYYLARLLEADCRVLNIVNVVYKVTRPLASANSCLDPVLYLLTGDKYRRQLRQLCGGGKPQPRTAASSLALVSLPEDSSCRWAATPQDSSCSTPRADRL
The target in test [6] is P2Y purinoceptor 12 (Homo sapiens) (UniProt Q9H244). Put plainly: Antagonist activity at P2Y12 receptor assessed as inhibition of 2-MeS-ADP-induced human platelet aggregation. Type of test: functional. Summed up:
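Washed human platelets (ACD-anticoagulated blood, PGI2/apyrase washes) with 1 mg/mL fibrinogen at 37 °C, stirred. Concentration–response curves to 2-MeS-ADP were run alone and with antagonist at 1, 3, 10, 30 or 100 µM. Aggregation was read optically. Schild (Arunlakshana-Schild) analysis gave KB and slope.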

Test [7] addresses T2, P2Y purinoceptor 2. Put plainly: Agonist activity at P2Y2 receptor expressed in human 1321 cells by calcium mobilization assay. Type of test: functional, cell-based.
Test [8] concerns the target P2Y purinoceptor 12 (Homo sapiens) (UniProt Q9H244). Put plainly: Reversal of antagonist activity at P2Y12 receptor in human washed platelets pretreated at 50 uM for 3 mins before addition of 2-Me-S-ADP and fibrinogen. The format is functional. Summed up: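 Washed human platelets were incubated with 50 µM antagonist for 3 min at 37 °C without fibrinogen. One set was then stimulated directly with 2-MeS-ADP plus fibrinogen. The other set was centrifuged once, resuspended in drug-free medium, and then stimulated. Optical aggregation was monitored for 6–8 min.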

Test [9] has as its target T3, P2Y purinoceptor 1. Put plainly: Agonist at human recombinant P2Y1 receptor expressed in human 1321 cells by calcium mobilization assay. Type of test: functional, cell-based. Put shortly: as §1
Test [10] has as its target T1, P2Y purinoceptor 6. Put plainly: Agonist activity at P2Y6 receptor expressed in human 1321 cells by calcium mobilization assay. The format is functional, cell-based. Put shortly:
as §1

Active and inactive are the calls of the source. No cut-off for these calls is given here.

T3 sequence (P47900 whole entry): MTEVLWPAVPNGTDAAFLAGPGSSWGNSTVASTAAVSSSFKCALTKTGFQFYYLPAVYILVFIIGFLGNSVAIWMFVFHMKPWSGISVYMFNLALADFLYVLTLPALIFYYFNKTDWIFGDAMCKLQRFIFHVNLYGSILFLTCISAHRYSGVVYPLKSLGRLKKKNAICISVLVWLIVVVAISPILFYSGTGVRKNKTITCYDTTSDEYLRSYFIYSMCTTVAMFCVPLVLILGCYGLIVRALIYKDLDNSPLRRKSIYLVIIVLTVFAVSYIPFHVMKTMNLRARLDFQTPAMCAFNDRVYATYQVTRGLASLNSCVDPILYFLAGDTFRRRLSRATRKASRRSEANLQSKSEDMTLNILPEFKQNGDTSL

A word on the inhibition: it is the percentage by which the read-out fell short of the control. Take `Nc1ncnc2c1ncn2[C@@H]1O[C@H](COP(=O)(O)O)[C@H]2O[C@@H](c3ccccc3)O[C@H]21`: the inhibition in test [1] came out at 75%. Moreover, the outcome (at P2Y purinoceptor 6 [2]; on P2Y purinoceptor 2 [3]; at P2Y purinoceptor 1 [4]; in test [5]) was inactive.

As usually defined, the Kb is the equilibrium dissociation constant of an antagonist, usually derived from a functional assay. By EC50 is commonly meant the concentration giving half of the maximal effect. In the case of `O=c1ccn([C@@H]2O[C@H](COP(=O)(O)OP(=O)(O)OP(=O)(O)OP(=O)(O)OC[C@@H]3O[C@H](n4ccc(=O)[nH]c4=O)[C@H]4OC(Cc5ccccc5)O[C@H]43)[C@H]3OC(Cc4ccccc4)O[C@H]32)c(=O)[nH]1` (some centres undefined), in test [6], the Kb worked out at 0.249 µM. Besides, the Activity on P2Y purinoceptor 6 [2] was greater than 5%. Further, the EC50 at P2Y purinoceptor 2 [7] amounted to 14.6 µM. Further, the outcome at P2Y purinoceptor 1 [4] was inactive. For the same compound, the outcome in [8] was Active.

With `Nc1ncnc2c1ncn2[C@@H]1O[C@H](COP(=O)(O)OP(=O)(O)OP(=O)(O)OP(=O)(O)OC[C@@H]2O[C@H](n3cnc4c(N)ncnc43)[C@@H](O)[C@H]2O)[C@@H](O)[C@H]1O`, the inhibition in test [1] came to 63%. The result at P2Y purinoceptor 6 [2] was inactive. Moreover, the EC50 worked out at 0.072 µM at P2Y purinoceptor 2 [7] and 0.426 µM at P2Y purinoceptor 1 [9].

Take `Nc1ncnc2c1ncn2[C@@H]1O[C@H](COP(=O)(O)OP(=O)(O)O)[C@H]2O[C@@H](Cc3ccccc3)O[C@H]21`: the result on P2Y purinoceptor 6 [2] was inactive. For the same compound, the EC50 on P2Y purinoceptor 2 [7] is 13.9 µM; on P2Y purinoceptor 1 [9], 4.39 µM.

Take `O=c1ccn([C@@H]2O[C@H](COP(=O)(O)OP(=O)(O)OP(=O)(O)OP(=O)(O)OC[C@@H]3O[C@H](n4ccc(=O)[nH]c4=O)[C@@H](O)[C@H]3O)[C@@H](O)[C@H]2O)c(=O)[nH]1`: the outcome (in test [1]; on P2Y purinoceptor 1 [4]) was inactive. In addition, the EC50 on P2Y purinoceptor 6 [10] was found to be 18.6 µM.

On to `O=c1ccn([C@@H]2O[C@H](COP(=O)(O)OP(=O)(O)OP(=O)(O)OC[C@@H]3O[C@H](n4ccc(=O)[nH]c4=O)[C@@H](O)[C@H]3O)[C@@H](O)[C@H]2O)c(=O)[nH]1`, for which the outcome (in test [1]; on P2Y purinoceptor 1 [4]) was inactive. The EC50 was 13.5 µM on P2Y purinoceptor 2 [7] and 0.4 µM on P2Y purinoceptor 6 [10].

Consider `Nc1ncnc2c1ncn2[C@@H]1O[C@H](COP(=O)(O)O)[C@H]2O[C@@H](Cc3ccccc3)O[C@H]21`, for which, in [1], the inhibition was found to be 47%. The result (at P2Y purinoceptor 6 [2]; on P2Y purinoceptor 2 [3]; at P2Y purinoceptor 1 [4]; in [5]) was inactive.

Consider `O=C(Nc1ccccc1)Nc1ncnc2c1ncn2[C@@H]1O[C@H](COP(=O)(O)OP(=O)(O)O)[C@@H](O)[C@H]1O`, for which the values for the EC50 at P2Y purinoceptor 2 [7], on P2Y purinoceptor 6 [10] and at P2Y purinoceptor 1 [9] were 9.4 µM, 9.75 µM and 2.63 µM, respectively.

Take `O=c1ccn([C@@H]2O[C@H](COP(=O)(O)OP(=O)(O)OP(=O)(O)OC[C@@H]3O[C@H](n4ccc(=O)[nH]c4=O)[C@@H](O)[C@H]3O)[C@H]3OC(Cc4ccccc4)O[C@H]32)c(=O)[nH]1` (some centres undefined): the result on P2Y purinoceptor 2 [3] and on P2Y purinoceptor 1 [4] was inactive. Also, the half-maximal effective concentration (EC50) on P2Y purinoceptor 6 [10] stood at 0.154 µM.

With `CCCC1O[C@@H]2[C@H](O1)[C@@H](COP(=O)(O)OP(=O)(O)OP(=O)(O)OP(=O)(O)OC[C@@H]1O[C@H](n3ccc(=O)[nH]c3=O)[C@@H](O)[C@H]1O)O[C@H]2n1ccc(=O)[nH]c1=O` (some centres undefined), in test [1], the inhibition was determined as 44%. In addition, the figures for the EC50 on P2Y purinoceptor 2 [7] and on P2Y purinoceptor 6 [10] were 0.098 µM and 30 µM, respectively. For the same compound, the result on P2Y purinoceptor 1 [4] was inactive.

As for `O=C(Nc1ccccc1)Nc1ncnc2c1ncn2[C@@H]1O[C@H](COP(=O)(O)O)[C@@H](O)[C@H]1O`, the result (at P2Y purinoceptor 6 [2]; at P2Y purinoceptor 2 [3]; on P2Y purinoceptor 1 [4]; in test [5]) was inactive.

Regarding `CCNC(=O)Nc1ncnc2c1ncn2[C@@H]1O[C@H](COP(=O)(O)O)[C@H]2OC(c3ccccc3)O[C@H]21` (some centres undefined), the result (on P2Y purinoceptor 6 [2]; on P2Y purinoceptor 2 [3]; on P2Y purinoceptor 1 [4]; in test [5]) was inactive.

`CCCCCCNC(=O)Nc1ncnc2c1ncn2[C@@H]1O[C@H](COP(=O)(O)O)[C@H]2OC(Cc3ccccc3)O[C@H]21` (some centres undefined): the result (at P2Y purinoceptor 6 [2]; at P2Y purinoceptor 2 [3]; at P2Y purinoceptor 1 [4]; in [5]) was inactive.

For `Nc1ncnc2c1ncn2[C@@H]1O[C@H](COP(=O)(O)O)[C@H]2OC(C#Cc3ccccc3)O[C@H]21` (some centres undefined), the result (on P2Y purinoceptor 6 [2]; at P2Y purinoceptor 2 [3]; at P2Y purinoceptor 1 [4]; in test [5]) was inactive.

Take `CCCCCCNC(=O)Nc1ncnc2c1ncn2[C@@H]1O[C@H](COP(=O)(O)O)C2OC(/C=C/c3ccccc3)OC21` (single isomer, unassigned): the outcome (on P2Y purinoceptor 6 [2]; on P2Y purinoceptor 2 [3]; on P2Y purinoceptor 1 [4]; in test [5]) was inactive.

For the origin of these results see ChEMBL document CHEMBL1141591, “Lipophilic modifications to dinucleoside polyphosphates and nucleotides that confer antagonist properties at the platelet P2Y12 receptor” (J Med Chem, 2008).
